Test results: ChEMBL document CHEMBL1122394, “Synthesis of potential anticancer agents. Pyrido[4,3-b][1,4]oxazines and pyrido[4,3-b][1,4]thiazines” (J Med Chem, 1983)
Values belong to the molecule of their own block, whether it stands above or below them.

Tests used:
[1] = system: Mus musculus; experiment: Increase in life span of mice with lymphocytic leukemia P388 10E6 tumor cell implant (intraperitoneally) at the highest nontoxic dose of 300 mg/kg tested; assay type: functional; conditions: P388, ip, route intraperitoneal
Outline: (§1)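 Mice bore P388 lymphocytic leukemia. The value is the increase in life span at the highest nontoxic dose tested, with toxicity judged by weight change.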

[2] = system: L1210; experiment: Antiproliferative activity against lymphoid leukemia L1210 cells after 48 hr exposure.; assay type: functional; conditions: Mus musculus, L1210, 48 h; read-out: ID50 (the source's name)
[3] = system: Mus musculus; experiment: Increase in life span of mice with lymphocytic leukemia P388 10E6 tumor cell implant (intraperitoneally) at the highest nontoxic dose of 150 mg/kg tested; assay type: functional; conditions: P388, ip, route intraperitoneal; outline: as §1
[4] = system: L1210; experiment: Concentration that causes a mitotic index (fraction of cells in mitosis divided by total cells) of 0.5 for cultured lymphoid leukemia L1210 cells after exposure of 12 hr; assay type: functional, Mus musculus
Outline: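 Cultured lymphoid leukemia L1210 cells exposed to agent for 12 h. Mitotic index is the fraction of cells in mitosis over total cells. The value is the agent concentration giving a mitotic index of 0.5.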

[5] = system: Mus musculus; experiment: Increase in life span of mice with lymphocytic leukemia P388 10E6 tumor cell implant (intraperitoneally) at the highest nontoxic dose of 75 mg/kg tested; assay type: functional; conditions: P388, ip, route intraperitoneal; outline: as §1
[6] = system: Mus musculus; experiment: Increase in life span of mice with lymphocytic leukemia P388 10E6 tumor cell implant (intraperitoneally) at the highest nontoxic dose of 200 mg/kg tested; assay type: functional; conditions: P388, ip, route intraperitoneal; outline: as §1
[7] = system: Mus musculus; experiment: Increase in life span of mice with lymphocytic leukemia P388 10E6 tumor cell implant (intraperitoneally) at the highest nontoxic dose of 100 mg/kg tested; assay type: functional; conditions: P388, ip, route intraperitoneal; outline: as §1
[8] = system: Mus musculus; experiment: Compound tested for weight change in mice at a dose of 200 mg/kg; Toxic; assay type: toxicity, organism-based; design: dose 200 mg/kg; conditions: in vivo
[9] = system: Mus musculus; experiment: Compound tested for weight change in mice at a dose of 400 mg/kg; Toxic; assay type: toxicity, organism-based; design: dose 400 mg/kg; conditions: in vivo

Compound: CCOC(=O)Nc1cc2c(c(N)n1)N=C(c1cc(OC)c(OC)c(OC)c1)CO2
- ILS at 300 mg/kg [1]: 0%
- IC50 [2]: > 3000 nM

Compound: CCOC(=O)Nc1cc2c(c(N)n1)N=C(c1ccc([N+](=O)[O-])cc1)CO2
- ILS at 300 mg/kg [1]: 0%
- IC50 [2]: > 3000 nM

Compound: CCOC(=O)Nc1cc2c(c(N)n1)N=C(c1ccccc1)C(C)S2 (stereo not given)
- ILS at 150 mg/kg [3]: 10%
- IC50 [2]: 1600 nM
- MI0.5 [4]: 9.6 µM

Compound: CCOC(=O)Nc1cc2c(c(N)n1)N=C(c1cccc(OC)c1)CS2
- ILS at 75 mg/kg [5]: 3%
- IC50 [2]: 530 nM
- MI0.5 [4]: 2 µM

Compound: CCOC(=O)Nc1cc2c(c(N)n1)N=C(c1ccc(Cl)cc1)CO2
- ILS at 300 mg/kg [1]: 0%
- IC50 [2]: > 3000 nM

Compound: CCOC(=O)Nc1cc2c(c(N)n1)N=C(c1ccccc1)C(c1ccccc1)O2 (stereo not given)
- ILS at 200 mg/kg [6]: 2%
- IC50 [2]: 880 nM
- MI0.5 [4]: 3 µM

Compound: CCOC(=O)Nc1cc2oc(=O)c(-c3ccccc3)nc2c(N)n1
- ILS at 300 mg/kg [1]: 0%
- IC50 [2]: 3000 nM

Compound: CCOC(=O)Nc1cc2c(c(N)n1)N=C(c1ccccc1)CS2
- ILS at 300 mg/kg [1]: 0%
- IC50 [2]: 6100 nM
- MI0.5 [4]: >10 µM

Compound: CCOC(=O)Nc1cc2c(c(/N=C/N(C)C)n1)N=C(c1ccccc1)CO2
- ILS at 100 mg/kg [7]: 1%
- IC50 [2]: 310 nM
- Toxicity [8]: Toxic
- MI0.5 [4]: 0.78 µM

Compound: CCOC(=O)Nc1cc2c(c(N)n1)N=C(c1ccccc1)CO2
- Toxicity [9]: Toxic
- ILS at 100 mg/kg [7]: 44%
- ILS at 200 mg/kg [6]: 80%
- IC50 [2]: 225 nM
- MI0.5 [4]: 0.56 µM

- IC50 [2]: 2200 nM
Compound: CCOC(=O)Nc1cc2c(c(NC(=O)CBr)n1)N=C(c1ccccc1)CO2
- MI0.5 [4]: 11 µM

Compound: CCOC(=O)Nc1cc2c(c(N)n1)N=C(c1ccccc1)C(C)O2 (stereo not given)
- ILS at 100 mg/kg [7]: 49%
- IC50 [2]: 110 nM
- MI0.5 [4]: 0.49 µM

- IC50 [2]: 1250 nM
Compound: CCOC(=O)Nc1cc2c(c(N)n1)N=C(c1cc(OC)cc(OC)c1)C(C)O2 (stereo not given)
- MI0.5 [4]: 2.9 µM

- IC50 [2]: > 10000 nM
Compound: CCOC(=O)Nc1cc2c(c(N)n1)N=C(c1ccccc1)C(C)(C)S2

Compound: CCOC(=O)Nc1cc2c(c(N)n1)N=C(c1ccc3ccccc3c1)CS2
- ILS at 300 mg/kg [1]: 5%
- IC50 [2]: 580 nM
- MI0.5 [4]: 3 µM

Compound: CCOC(=O)Nc1cc2c(c(N)n1)N=C(c1ccc(OC)cc1)CS2
- ILS at 300 mg/kg [1]: 3%
- IC50 [2]: 340 nM
- MI0.5 [4]: 4.9 µM

Compound: CCOC(=O)Nc1cc2c(c(N)n1)N=C(c1cccc(OC)c1)CO2
- IC50 [2]: 52 nM
- MI0.5 [4]: 0.1 µM
